Laboratory results published in ChEMBL document CHEMBL1132342, “Novel hypotensive agents from Verbesina caracasana. 6. Synthesis and pharmacology of caracasandiamide” (1999).
Where “and” joins values, the source holds several entries; their conditions need not be identical. Equal values may be shown once.

Experiments:
[1] = system: Rattus norvegicus; experiment: Change in heart rate after iv administration of 1600 ug/Kg in the presence of acetylcholine (agonist) in anesthetized rats; type: functional
Method in brief: (§1)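 Urethane-anesthetized male Wistar rats (16 rats, two equal groups) received 400 or 1600 µg/kg compound iv. Cardiovascular responses to iv agonist boluses (noradrenaline 1 µg/kg, acetylcholine 2.50 µg/kg, adrenaline, isoprenaline) were measured before and after compound dosing. Peak responses are given as mean ± SE; p < 0.05 versus control mean.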

[2] = system: Rattus norvegicus; experiment: Change in systolic blood pressure after iv administration of 200 ug/Kg in anesthetized rats; type: functional, Artery
Method in brief: (§2)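 Male Wistar rats (299 ± 3 g) were anesthetized with ethylurethane ip, tracheally cannulated and breathing spontaneously, at 37 °C, and stabilized for 60 min. Doses of 50-3200 µg/kg (ratio 2.0) in saline were injected by femoral vein, 50 µL each. Recordings: femoral arterial BP, electromagnetic abdominal-aortic flow, SV from integrated pulsatile flow, polygraphic RF. Peak changes, mean ± SE, n = 12 (n = 7 at 3200).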

[3] = system: Rattus norvegicus; experiment: Change in diastolic blood pressure after iv administration of 400 ug/Kg in the presence of isoprenaline (agonist) in anesthetized rats; type: functional, Artery; method in brief: as §1
[4] = system: Rattus norvegicus; experiment: Change in diastolic blood pressure after iv administration of 1600 ug/Kg compound (treatment with papaverine(1 mg/Kg/min, iv)in anesthetized rats; type: functional, Artery
Method in brief: (§3)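 In anesthetized male Wistar rats, responses to iv compound (200–1600 µg/kg, ratio 2.0) were measured alone and under three pretreatments: continuous iv papaverine infusion (1 mg/kg/min), ip reserpine (5 mg/kg/day for 2 days), or iv hexamethonium (5 mg/kg). Peak changes are given as mean ± SE, n = 6 per group; p < 0.05 versus control.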

[5] = system: Rattus norvegicus; experiment: Change in stroke volume after iv administration of 200 ug/Kg in anesthetized rats; type: functional; method in brief: as §2
[6] = system: Rattus norvegicus; experiment: Change in stroke volume after iv administration of 800 ug/Kg in anesthetized rats; type: functional; method in brief: as §2
[7] = system: Rattus norvegicus; experiment: Maximum rate of rise of the left ventricular isovolumetric pressure was measured after iv administration of 1600 ug/Kg in the presence of adrenaline (agonist) in anesthetized rats; type: functional, Heart left ventricle
Method in brief: (§4)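 Anesthetized male Wistar rats, two groups of 8, received 400 or 1600 µg/kg iv. Before and after this dose, iv agonist challenges were given: noradrenaline 1 µg/kg, adrenaline, acetylcholine 2.50 µg/kg, or isoprenaline. Systolic/diastolic BP, heart rate and dP/dt responses were recorded before (control) and after dosing; significance was set at p < 0.05 versus control.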

[8] = system: Rattus norvegicus; experiment: Change in respiratory frequency after iv administration of 100 ug/Kg in anesthetized rats; type: functional; method in brief: as §2
[9] = system: Rattus norvegicus; experiment: Change in respiratory frequency after iv administration of 200 ug/Kg in anesthetized rats; type: functional; method in brief: as §2
[10] = system: Rattus norvegicus; experiment: Change in heart rate after iv administration of 800 ug/kg compound (treatment with papaverine(1 mg/kg/min, iv))in anesthetized rats; type: functional
Method in brief: (§5)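 Urethane-anesthetized male Wistar rats, 6 per group, received iv doses of 200-1600 µg/kg (ratio 2.0) given alone or under a pretreatment. Pretreatments were continuous iv papaverine infusion (1 mg/kg/min), reserpine 5 mg/kg/day ip for 2 days, or hexamethonium 5 mg/kg iv. Peak changes in femoral arterial BP and HR were recorded; values are mean ± SE.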

[11] = system: Rattus norvegicus; experiment: Change in systolic blood pressure after iv administration of 800 ug/Kg in anesthetized rats; type: functional, Artery
Method in brief: (§6)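 Urethane-anesthetized (10% w/v, […] ip in saline) adult male Wistar rats, trachea cannulated, breathing spontaneously, 37 °C. Femoral artery catheter for blood pressure, femoral vein for dosing. Sequential iv doses 50–3200 µg/kg (ratio 2.0) in saline, each given after parameters returned to baseline. Peak changes recorded; means ± SE, n = 12 (n = 7 at 3200 µg/kg).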

[12] = system: Rattus norvegicus; experiment: Change in heart rate after iv administration of 3200 ug/Kg in anesthetized rats; type: functional
Method in brief: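 Adult male Wistar rats under ip ethylurethane (10% w/v in saline, 1 mL/kg) with tracheal cannula and spontaneous breathing, kept at 37 °C. Arterial BP was recorded by femoral artery catheter; compound in saline (50 µL) was given via femoral vein at 50–3200 µg/kg, ratio 2.0. Peak change is given as mean ± SE, n = 12 (n = 7 at 3200 µg/kg).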

[13] = system: Rattus norvegicus; experiment: Change in mean aortic flow after iv administration of 1600 ug/Kg in anesthetized rats; type: functional; method in brief: as §2
[14] = system: Rattus norvegicus; experiment: Change in heart rate after iv administration of 1600 ug/Kg in the presence of noradrenaline (agonist) in anesthetized rats; type: functional; method in brief: as §1
[15] = system: Rattus norvegicus; experiment: Change in systolic blood pressure after iv administration of 400 ug/Kg in anesthetized rats; type: functional, Artery; method in brief: as §6
[16] = system: Rattus norvegicus; experiment: Change in mean aortic flow after iv administration of 800 ug/Kg in anesthetized rats; type: functional; method in brief: as §2
[17] = system: Rattus norvegicus; experiment: Maximum rate of rise of the left ventricular isovolumetric pressure was measured after iv administration of 50 ug/Kg in anesthetized rats; type: functional, Heart left ventricle; method in brief: as §6
[18] = system: Rattus norvegicus; experiment: Change in diastolic blood pressure after iv administration of 1600 ug/Kg in the presence of acetylcholine (agonist) in anesthetized rats; type: functional, Artery; method in brief: as §1
[19] = system: Rattus norvegicus; experiment: Change in heart rate after iv administration of 1600 ug/Kg in the presence of isoprenaline (agonist) in anesthetized rats; type: functional; method in brief: as §1
[20] = system: Rattus norvegicus; experiment: Change in systolic blood pressure after iv administration of 400 ug/Kg in the presence of isoprenaline (agonist) in anesthetized rats; type: functional, Artery; method in brief: as §4
[21] = system: Rattus norvegicus; experiment: Change in mean aortic flow after iv administration of 400 ug/Kg in anesthetized rats; type: functional; method in brief: as §2
[22] = system: Rattus norvegicus; experiment: Change in respiratory frequency after iv administration of 1600 ug/Kg in anesthetized rats; type: functional; method in brief: as §2
[23] = system: Rattus norvegicus; experiment: Change in heart rate after iv administration of 4.12 uM/kg in anesthetized rats; type: functional
[24] = system: Rattus norvegicus; experiment: Change in heart rate after iv administration of 800 ug/Kg in anesthetized rats; type: functional; method in brief: as §2
[25] = system: Rattus norvegicus; experiment: Change in systolic blood pressure after iv administration of 50 ug/Kg in anesthetized rats; type: functional, Artery; method in brief: as §6
[26] = system: Rattus norvegicus; experiment: Maximum rate of rise of the left ventricular isovolumetric pressure was measured after iv administration of 400 ug/Kg in the presence of noradrenaline (agonist) in anesthetized rats; type: functional, Heart left ventricle; method in brief: as §4
[27] = system: Rattus norvegicus; experiment: Change in systolic blood pressure after iv administration of 400 ug/Kg compound (treatment with hexamethonium (5 mg/Kg, iv)in anesthetized rats; type: functional, Artery; method in brief: as §5
[28] = system: Rattus norvegicus; experiment: Change in systolic blood pressure after iv administration of 400 ug/Kg in the presence of adrenaline (agonist) in anesthetized rats; type: functional, Artery; method in brief: as §4
[29] = system: Rattus norvegicus; experiment: Change in diastolic blood pressure after iv administration of 800 ug/Kg compound (treatment with papaverine(1 mg/Kg/min, iv)in anesthetized rats; type: functional, Artery; method in brief: as §3
[30] = system: Rattus norvegicus; experiment: Change in stroke volume after iv administration of 50 ug/Kgg in anesthetized rats; type: functional; method in brief: as §2

In the case of `COc1ccc(C2C(c3ccc(OC)c(OC)c3)[C@H](C(=O)NCCCC/N=C(\N)NCC=C(C)C)[C@@H]2C(=O)NCCCC/N=C(\N)NCC=C(C)C)cc1OC` (stereo partly specified) [CARACASANDIAMIDE], the Heart rate [1] is reported as -34 beats min-1, the BP [2] is reported as -14 mmHg and the “Change in BP” value [2] is reported as -13%. For the same compound, the BP [3] was -49 mmHg, the BP [4] was -29 mmHg and the “Change in stroke volume” value [5] was 11%. For the same compound, the Stroke volume [5] was 23 µL, the “Change in stroke volume” value [6] was -43% and the Stroke volume [6] was -86 µL. For the same compound, the dP/dt [7] was 2739 mmHg s-1, the “Change in respiratory frequency” value [8] was 6 beats min-1 and 6% and the “Change in respiratory frequency” value [9] was 9 beats min-1 and 9%. For the same compound, the Heart rate [10] was -17 beats min-1, the BP [11] was -30 mmHg and the “Change in BP” value [11] was -29%. The “Change in heart rate” value [12] was -11%, the Heart rate [12] was -41 beats min-1 and the “Change in mean aortic flow” value [13] was -49%. For the same compound, the Mean aortic flow [13] was -36 mL/min, the Heart rate [14] was 13 beats min-1 and the BP [15] was -20 mmHg. For the same compound, the “Change in BP” value [15] was -19%, the “Change in mean aortic flow” value [16] was -34% and the Mean aortic flow [16] was -25 mL/min. For the same compound, the “Change in dP/dt” value [17] was 17%, the dP/dt [17] was 1070 mmHg s-1 and the BP [18] was -54 mmHg. The Heart rate [19] was 79 beats min-1, the BP [20] was -36 mmHg and the Mean aortic flow [21] was -14 mL/min. The “Change in respiratory frequency” value [22] was -61 beats min-1 and -64%, the Heart rate [23] was -35 beats min-1 and the “Change in heart rate” value [24] was -4%. For the same compound, the Heart rate [24] was -16 beats min-1, the BP [25] was 17 mmHg and the “Change in BP” value [25] was 16%. The dP/dt [26] was 5136 mmHg s-1, the BP [27] was -41 mmHg and the BP [28] was 21 mmHg. It also gave a BP [29] of -16 mmHg and a Stroke volume [30] of 73 µL.
